# Where “and” joins values, the source holds several entries; their conditions need not be identical. Equal values may be shown once.
# Experiments:
# Fibroblast = test: Multiplex assay against human fibroblast; assay type: toxicity, cell-based
# Method in brief: (§1)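 Live cells were stained at seeding with Hoechst33342, BioTracker Green Microtubule Cytoskeleton Dye, MitoTracker Red and Annexin V Alexa Fluor 680. Following compound addition, they were imaged on a CQ1 microscope at 37°C and 5% CO2 and gated by CellPathfinder machine learning into Hoechst high-intensity objects or normal cells, with normal cells split into healthy, pyknosed or fragmented nuclei and pyknosed cells into mitotic or apoptotic. Tubulin, mitochondrial-mass and membrane-permeability phenotypes are per cents of healthy-nucleus cells.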
# HEK-293T = test: Multiplex assay against HEK293T; assay type: toxicity, cell-based; conditions: human; method in brief: as §1
# [1] = 12 h, 1 µM, compound concentration 1 uM
# [2] = 12 h, 10 µM, compound concentration 10 uM
# [3] = 24 h, 1 µM, compound concentration 1 uM
# [4] = 24 h, 10 µM, compound concentration 10 uM
# [5] = 48 h, 1 µM, compound concentration 1 uM
# [6] = 48 h, 10 µM, compound concentration 10 uM
smiles,measurement,setting,value
CC(C)CC(=O)Nc1cncc(-c2ccc3[nH]nc(-c4nc5c(-c6cccc(F)c6)cncc5[nH]4)c3c2)c1 [LORECIVIVINT],Population Fragmented Nuclei (%),Fibroblast; [1],12.2% and 10.34%
same,Population Healthy Nuclei (%),Fibroblast; [1],60.98% and 74.14%
same,Population Hoechst High Intensity Objects (%),Fibroblast; [1],0%
same,Population Membrane Permeable-Phenotype (%),Fibroblast; [1],6% and 10.08%
same,Population Mitochondria Different-Phenotype (%),Fibroblast; [1],10% and 9.3%
same,Population Mitotic Cells (%),Fibroblast; [1],95.45% and 62.96%
same,Population Normal (%),Fibroblast; [1],100%
same,Population Pyknosed Nuclei (%),Fibroblast; [1],26.83% and 15.52%
same,Population Tubulin-Different-Phenotype (%),Fibroblast; [1],36% and 44.19%
same,Total Cell Count,Fibroblast; [1],164 and 174
same,Population Apoptotic (%),Fibroblast; [2],37.84% and 20.2%
same,Population Fragmented Nuclei (%),Fibroblast; [2],10.38% and 7.03%
same,Population Healthy Nuclei (%),Fibroblast; [2],64.01% and 61.34%
same,Population Hoechst High Intensity Objects (%),Fibroblast; [2],0%
same,Population Membrane Permeable-Phenotype (%),Fibroblast; [2],14.59% and 9.38%
same,Population Mitochondria Different-Phenotype (%),Fibroblast; [2],4.86% and 2.08%
same,Population Mitotic Cells (%),Fibroblast; [2],62.16% and 79.8%
same,Population Normal (%),Fibroblast; [2],100%
same,Population Pyknosed Nuclei (%),Fibroblast; [2],25.61% and 31.63%
same,Population Tubulin-Different-Phenotype (%),Fibroblast; [2],37.84% and 36.46%
same,Total Cell Count,Fibroblast; [2],289 and 313
same,Population Apoptotic (%),Fibroblast; [3],12.9% and 25%
same,Population Fragmented Nuclei (%),Fibroblast; [3],14.37% and 8.2%
same,Population Healthy Nuclei (%),Fibroblast; [3],67.82% and 80.87%
same,Population Hoechst High Intensity Objects (%),Fibroblast; [3],0%
same,Population Membrane Permeable-Phenotype (%),Fibroblast; [3],6.78% and 12.84%
same,Population Mitochondria Different-Phenotype (%),Fibroblast; [3],5.08% and 2.7%
same,Population Mitotic Cells (%),Fibroblast; [3],87.1% and 75%
same,Population Normal (%),Fibroblast; [3],100%
same,Population Pyknosed Nuclei (%),Fibroblast; [3],17.82% and 10.93%
same,Population Tubulin-Different-Phenotype (%),Fibroblast; [3],34.75% and 50.68%
same,Total Cell Count,Fibroblast; [3],174 and 183
same,Population Apoptotic (%),Fibroblast; [4],40% and 21.83%
same,Population Fragmented Nuclei (%),Fibroblast; [4],10% and 5.2%
same,Population Healthy Nuclei (%),Fibroblast; [4],49.38% and 59.65%
same,Population Hoechst High Intensity Objects (%),Fibroblast; [4],0%
same,Population Membrane Permeable-Phenotype (%),Fibroblast; [4],13.29% and 10.37%
same,Population Mitochondria Different-Phenotype (%),Fibroblast; [4],2.53% and 0.41%
same,Population Mitotic Cells (%),Fibroblast; [4],60% and 78.17%
same,Population Normal (%),Fibroblast; [4],100%
same,Population Pyknosed Nuclei (%),Fibroblast; [4],40.62% and 35.15%
same,Population Tubulin-Different-Phenotype (%),Fibroblast; [4],37.97% and 34.02%
same,Total Cell Count,Fibroblast; [4],320 and 404
same,Population Apoptotic (%),Fibroblast; [5],16.67% and 32.43%
same,Population Fragmented Nuclei (%),Fibroblast; [5],16.43% and 12.15%
same,Population Healthy Nuclei (%),Fibroblast; [5],60.39% and 67.4%
same,Population Hoechst High Intensity Objects (%),Fibroblast; [5],0%
same,Population Membrane Permeable-Phenotype (%),Fibroblast; [5],8% and 13.93%
same,Population Mitochondria Different-Phenotype (%),Fibroblast; [5],9.6% and 4.92%
same,Population Mitotic Cells (%),Fibroblast; [5],83.33% and 67.57%
same,Population Normal (%),Fibroblast; [5],100%
same,Population Pyknosed Nuclei (%),Fibroblast; [5],23.19% and 20.44%
same,Population Tubulin-Different-Phenotype (%),Fibroblast; [5],32% and 47.54%
same,Total Cell Count,Fibroblast; [5],207 and 181
same,Population Apoptotic (%),Fibroblast; [6],46.41% and 43.05%
same,Population Fragmented Nuclei (%),Fibroblast; [6],10.67% and 7.39%
same,Population Healthy Nuclei (%),Fibroblast; [6],33.6% and 33.77%
same,Population Hoechst High Intensity Objects (%),Fibroblast; [6],0%
same,Population Membrane Permeable-Phenotype (%),Fibroblast; [6],8.73% and 10.16%
same,Population Mitochondria Different-Phenotype (%),Fibroblast; [6],5.56% and 1.56%
same,Population Mitotic Cells (%),Fibroblast; [6],53.59% and 56.95%
same,Population Normal (%),Fibroblast; [6],100%
same,Population Pyknosed Nuclei (%),Fibroblast; [6],55.73% and 58.84%
same,Population Tubulin-Different-Phenotype (%),Fibroblast; [6],17.46% and 26.56%
same,Total Cell Count,Fibroblast; [6],375 and 379
same,Population Apoptotic (%),HEK-293T; [1],14.17% and 27.84%
same,Population Fragmented Nuclei (%),HEK-293T; [1],5.95% and 3.7%
same,Population Hoechst High Intensity Objects (%),HEK-293T; [1],0%
same,Population Membrane Permeable-Phenotype (%),HEK-293T; [1],0% and 14.29%
same,Population Mitochondria Different-Phenotype (%),HEK-293T; [1],48.15% and 42.86%
same,Population Mitotic Cells (%),HEK-293T; [1],85.83% and 72.16%
same,Population Normal (%),HEK-293T; [1],100%
same,Population Pyknosed Nuclei (%),HEK-293T; [1],64.86% and 89.81%
same,Population Tubulin-Different-Phenotype (%),HEK-293T; [1],64.81% and 57.14%
same,Total Cell Count,HEK-293T; [1],185 and 108
same,Population Apoptotic (%),HEK-293T; [2],42.93% and 42.98%
same,Population Fragmented Nuclei (%),HEK-293T; [2],3.44% and 7.88%
same,Population Healthy Nuclei (%),HEK-293T; [2],23.66% and 18.79%
same,Population Hoechst High Intensity Objects (%),HEK-293T; [2],0%
same,Population Membrane Permeable-Phenotype (%),HEK-293T; [2],3.23%
same,Population Mitochondria Different-Phenotype (%),HEK-293T; [2],19.35% and 6.45%
same,Population Mitotic Cells (%),HEK-293T; [2],57.07% and 57.02%
same,Population Normal (%),HEK-293T; [2],100%
same,Population Pyknosed Nuclei (%),HEK-293T; [2],72.9% and 73.33%
same,Total Cell Count,HEK-293T; [2],262 and 165
same,Population Apoptotic (%),HEK-293T; [3],54.44% and 66.67%
same,Population Fragmented Nuclei (%),HEK-293T; [3],8.33% and 5.61%
same,Population Hoechst High Intensity Objects (%),HEK-293T; [3],0.64% and 0%
same,Population Membrane Permeable-Phenotype (%),HEK-293T; [3],0%
same,Population Mitochondria Different-Phenotype (%),HEK-293T; [3],83.02% and 75%
same,Population Mitotic Cells (%),HEK-293T; [3],45.56% and 33.33%
same,Population Normal (%),HEK-293T; [3],99.36% and 100%
same,Population Pyknosed Nuclei (%),HEK-293T; [3],57.69% and 86.92%
same,Population Tubulin-Different-Phenotype (%),HEK-293T; [3],94.34% and 50%

# From ChEMBL document CHEMBL5724801, “EUbOPEN Chemogenomics Library - Multiplex” (2024)
